# Screens as filed in PubChem BioAssay.
# Compounds with a hit are over-represented: about 1.5% of the library has one in this group of screens.
# APJ ag – APJ receptor agonism. P35414. CHO-K1 APJ PathHunter beta-arrestin, luminescence; 0% DMSO wells, 100% apelin. activation, % at 20 µM. 330,000 tested, 0.11% active;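 active means activation more than six SD over the plate average, tested at 20 µM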
#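 Material: engineered CHO-K1 APJ arrestin reporter cells; amount: 1000 CHO-K1 reporter cells seeded per well; incubation: compound stimulation 90 min at 25 °C, detection 60 min; signal: luminescent beta-gal fragment complementation, chemiluminescent substrate; read-out basis: APJ agonist activity; controls: DMSO-only wells as negative, 10 nM Apelin-13 as positive control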
# EBI2 block – antagonists of human EBI2 receptor. P32249. EBI2 beta-arrestin recruitment, luminescence, 7a,25-OHC stimulated. inhibition, % at 5 µM. 360,000 tested, 0.81% active. AID 651636; in the data active means inhibition above about 38%;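 further: enzyme fragment complementation signal reports receptor beta-arrestin coupling in cells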
# APJ antag – blocks the human apelin receptor APJ; P35414; CHO-K1 APJ beta-arrestin complementation, luminescence; inhibition, % at 20 µM; 330,000 tested, 0.32% active; AID 2521;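 active means inhibition above about 40% at 20 µM, limit read from the data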;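 further: cells challenged with 10 nM apelin-13 agonist together with compound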
# CXCR6 inh – CXCR6 (human) receptor inhibition; O00574; CHO-K1 PathHunter CXCR6 beta-arrestin, luminescence; inhibition, % at 20 µM; 360,000 tested, 0.36% active; in the data active means inhibition above about 34%, passing the limit was not always enough;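 further: antagonist mode with CXCL16 agonist at 10 nM final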
# Target sequence (O00574 whole entry, looked up): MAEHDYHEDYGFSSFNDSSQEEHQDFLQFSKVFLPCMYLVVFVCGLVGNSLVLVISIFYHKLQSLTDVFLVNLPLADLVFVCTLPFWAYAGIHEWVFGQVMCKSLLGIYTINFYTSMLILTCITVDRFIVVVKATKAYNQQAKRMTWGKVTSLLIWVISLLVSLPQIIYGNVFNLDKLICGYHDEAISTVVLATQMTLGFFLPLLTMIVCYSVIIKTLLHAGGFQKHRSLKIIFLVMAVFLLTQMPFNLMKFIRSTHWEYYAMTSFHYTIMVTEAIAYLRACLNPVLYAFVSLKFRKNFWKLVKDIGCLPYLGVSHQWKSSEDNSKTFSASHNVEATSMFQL
# CCR6 antagonist – CCR6 (human) receptor antagonism. P51684. inhibition, % at 20 µM. CHO-K1 CCR6 PathHunter beta-arrestin, luminescence, CCL20-stimulated. 340,000 tested, 0.49% active;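 active means compounds whose inhibition of the agonist-driven luminescence signal at 20 µM reaches about 50%, limit read from the data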;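 further: cells stimulated with CCL20 at 14 nM final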
# CXCR6 confirm – CXCR6 antagonism confirmation, single concentration; shares compounds with CXCR6 inh; CHO-K1 CXCR6 PathHunter beta-arrestin, luminescence; inhibition, % at 20 µM; 700 tested, 65% active; AID 602409;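 active means mean inhibition over four retests above 40%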;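 further: receptor stimulated with 10 nM CXCL16 agonist; beta-galactosidase fragment complementation upon beta-arrestin recruitment to receptor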
# Numbers stand for hits; - = inactive; . = no result shown.
SMILES,APJ ag,EBI2 block,APJ antag,CXCR6 inh,CCR6 antagonist,CXCR6 confirm
C/C(=N\Nc1nc2ccccc2[nH]1)c1ccccn1,-,-,-,41.7,.,70.0
O=[N+]([O-])c1c(NCCO)cc(N2CCCCCC2)c2nonc12,-,-,-,-,-,.
CC(=O)NCCOc1nc(N(C)C)nc(N2CCOCC2)n1,-,-,-,-,-,.
CCOC(=O)COn1c2c(c3c4no[n+]([O-])c4ccc31)CCCC2,-,-,-,-,-,.
COc1cc(/C=C/C(=O)OC(C)C(=O)c2ccccc2)cc(OC)c1OC (stereo not drawn),-,-,-,-,-,.
COc1ccccc1Cc1c(-c2ccc(OC)c(OC)c2)nc2cc(C)c(Br)c(C)n12,.,-,.,-,.,.
COc1nc(OCCNC(C)=O)nc(N(C)C)n1,-,-,-,56,-,-
COc1cc2c(cc1OC)CN(C(=O)c1cccs1)CC2,-,-,-,-,-,.
CC1=C(C)CC2C(C1)C(=O)c1ccc(Br)cc1S2(=O)=O (stereo not drawn),-,-,-,71.5,84.3,41.4
CCc1ccc(OCC(=O)Nc2ccncc2)cc1,-,-,-,-,-,.
Cc1c(C(=O)N2CCC(C)CC2)oc2ccc3c(c12)C(O)CC1(CCCCC1)O3 (stereo not drawn),-,-,-,-,-,.
Cc1ccc(/C(O)=C/C(=O)C(=O)NC23CC4CC(CC(C4)C2)C3)cc1,-,-,-,53,70,-
NS(=O)(=O)c1ccc(CNC(=O)NC23CC4CC(CC(C4)C2)C3)cc1,-,-,-,61.3,-,-
N#Cc1c(SCC(N)=O)nsc1SCc1ccccc1Cl,-,-,-,82.7,-,-
C/C(=N\NC(=O)COc1ccc(C(C)(C)C)cc1)c1ccc(-n2ccnc2)cc1,-,-,-,73.0,-,-
Oc1ccc(Cl)c2cccnc12,.,-,.,43,66,60
Cc1nc2ccc(NC(=O)CS(=O)(=O)c3ccccc3)cc2s1,-,-,-,-,-,.
O=S(=O)(/C=C/C=C/S(=O)(=O)c1ccccc1)c1ccccc1,.,53.7,.,69.6,88.6,67.4
Cc1ccc(NC(=O)c2nc(S(=O)(=O)Cc3ccccc3)ncc2Cl)cc1,-,-,-,59,80,57
Cc1ccc(-c2nn(-c3ccccc3)cc2C(=O)NN2CCN(C)CC2)cc1,-,-,-,-,-,.
CCOC(=O)N1CCN(S(=O)(=O)CCNC(=O)c2cccc(OC)c2)CC1,-,-,-,-,-,.
Cc1ccc(OCC(=O)NNC(=S)NC(=O)C2CC2)c(C)c1,-,-,-,45,.,41
COCCCn1c(N)c(-c2nc3ccccc3n2C)c2nc3ccccc3nc21,-,-,-,43.4,.,64.9
CCC(C)[C@H](NC(=O)N1CCN(c2cccc(C(F)(F)F)c2)CC1)C(=O)OC (stereo partly drawn),-,-,-,50.9,-,-
Cc1ccc(OC(C)C(=O)N2CC(=O)Nc3ccccc32)c(C)c1 (stereo not drawn),-,-,-,-,-,.
SMILES,APJ ag,EBI2 block,APJ antag,CXCR6 inh,CCR6 antagonist,CXCR6 confirm
Cc1nc2c3cc(Cl)ccc3n(CCN3CCCCC3)c2s1,-,-,-,-,-,.
CN(C)c1ccc(C(=O)Nc2ccc(CN3CCS(=O)(=O)CC3)cc2)cc1,-,-,-,-,-,.
Cc1ccc(OCc2nnc(SCC(=O)Nc3ncc(C)s3)o2)cc1,-,-,-,-,-,.
COc1ccc(C(=O)N/N=C/c2cccc3cccnc23)cc1,-,-,-,52.0,-,60.5
O=C(CSc1ncccn1)N1CCN(S(=O)(=O)c2ccccc2)CC1,-,-,-,-,-,.
Cn1cnc([N+](=O)[O-])c1S(=O)(=O)Oc1ccccc1,.,-,.,42,-,60
Cc1csc(=O)n1CC(=O)OCC(=O)NCc1ccc(F)cc1,-,-,-,-,-,.
O=C(CSc1ccccn1)Nc1ccc(NC(=O)CSc2ccccn2)cc1,-,-,-,87,-,-
Cc1cc(C)cc(N2C(=O)CC(Sc3nnnn3-c3ccccc3)C2=O)c1 (stereo not drawn),-,-,-,86.8,.,74.9
CN(c1ccccc1)c1ccc(/C=C/[N+](=O)[O-])cc1,.,-,.,71.4,.,63.4
NC(=S)N/N=C/c1ncc(C(F)(F)F)cc1Cl,-,-,58.1,60.7,74.3,89.9
O=C(COC(=O)c1ccc(F)cc1F)NC(=O)Nc1ccc2c(c1)OCCO2,-,-,-,-,-,.
CCc1nc2c(OCCC3CCCCC3)cccn2c1N(C)C(=O)c1ccc(OC)cc1,.,-,.,44.9,.,-
Cc1cccc(CS(=O)(=O)c2ncc(Cl)c(C(=O)NCc3ccccc3)n2)c1,-,-,-,57,-,64
CCN(CC(=O)NC(C)(C)C)Cc1nc2c(Br)cc(Br)cc2c(=O)[nH]1,-,-,-,53.5,.,56.1
CN1C[C@H](C(=O)NC2(C)OC3(O)[C@@H]4CCCN4C(=O)[C@H](Cc4ccccc4)N3C2=O)CC2c3cccc4[nH]cc(c34)C[C@H]21 (stereo partly drawn),.,-,.,-,-,.
O=C1C=CC2C3C(=O)N(c4ccccc4)C(=O)C3C1N2Cc1ccccc1 (stereo not drawn),.,-,.,51.3,58.8,45.0
CCCN1CCC(NC(=S)Nc2ccc(C(=O)OCC)cc2)CC1,-,-,-,-,-,.
C/C(=N\NC(=O)C(c1ccccc1)c1ccccc1)c1ccccn1,-,-,75,86,105,108
Nc1nc(N)c2c(ccc3c2ccn3Cc2cccc([N+](=O)[O-])c2)n1,.,-,.,61.9,.,68.3
Cc1ccc(NC(=O)CSc2nc3ccccc3c(=O)n2Cc2cccs2)cc1,-,-,-,-,-,.
O=C1/C(=C/Nc2ccc3c(c2)OCO3)CCc2ccccc21,-,-,-,-,-,.
CCN(c1ccccc1)S(=O)(=O)c1ccc(NC(=O)c2nc(S(C)(=O)=O)ncc2Cl)cc1,-,-,-,81,96,68
CCN(CC(=O)NC(C)(C)C)C(=O)COc1c(Cl)cc(Cl)c2ccc(C)nc12,-,-,-,33,.,-
O=Cc1ccc(OC(=O)c2cc(Cl)nc3ccccc23)cc1,-,-,-,-,-,.
SMILES,APJ ag,EBI2 block,APJ antag,CXCR6 inh,CCR6 antagonist,CXCR6 confirm
O=C(COc1ccc(F)cc1Cl)Nc1nc(-c2ccccn2)cs1,-,-,-,46.3,.,-
Cn1c(-[n+]2c(-c3ccccc3)cc(-c3ccccc3)cc2-c2ccccc2)nc2cc([N+](=O)[O-])ccc21,-,-,-,-,-,.
CN(CC(=O)Nc1cc(S(=O)(=O)N2CCCC2)ccc1Cl)Cc1cccs1,-,-,-,28.7,-,51.5
COC(=O)C1=C(N)Oc2cc(C)n(Cc3cccnc3)c(=O)c2C1c1cc(OC)ccc1OC (stereo not drawn),-,-,-,-,-,.
COc1ccccc1OS(=O)(=O)c1ccc(NC(C)=O)cc1,-,-,-,-,-,.
Cc1nnsc1C(=O)NC1CCCc2c1cnn2-c1ccc(C(C)(C)C)cc1 (stereo not drawn),-,-,-,-,-,.
CCN(CC)C1CCN(c2nc3nonc3nc2NCCOC)C1 (stereo not drawn),-,-,-,-,-,.
CCC(=O)Nc1ccc(NC(=O)c2cccc(OC)c2)nc1,-,-,-,-,-,.
